Assay results: ChEMBL document CHEMBL1955778, “Design and synthesis of novel 7-aminoquinazoline derivatives: antitumor and anticonvulsant activities” (Bioorg Med Chem Lett, 2012)

Columns and labels:
Mus musculus [1] = test: Anticonvulsant activity in mouse assessed as protection against picrotoxin-induced seizure at 1 mmol/kg, ip administered 30 min prior to picrotoxin-challenge measured after 60 mins relative to control; format: functional
SNB-19 = test: Growth inhibition of human SNB19 cells at 10 uM relative to control; format: functional; settings: read-out: GI
Summary of the method: (§1)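 Single-dose screen across the 60-cell-line human tumor panel at 10 μM. Growth inhibition is reported as a percentage, taken as 100 minus the % growth relative to untreated control.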

HCT-116 = test: Growth inhibition of human HCT116 cells at 10 uM relative to control; format: functional; settings: read-out: GI
Summary of the method: (§2)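 Each cell line in a 60-line human tumour panel exposed to one 10 μM concentration. Growth inhibition percentage computed as 100 minus the percentage activity relative to control.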

Mus musculus [2] = test: Anticonvulsant activity in mouse assessed as protection against strychnine-induced seizure at 1 mmol/kg, ip administered 30 min prior to strychnine-challenge measured after 60 mins relative to control; format: functional
NCI-H23 = test: Growth inhibition of human NCI-H23 cells at 10 uM relative to control; format: functional; settings: read-out: GI; summary of the method: as §2
A549 = test: Growth inhibition of human A549 cells at 10 uM relative to control; format: functional; settings: read-out: GI; summary of the method: as §2
MDA-MB-231 = test: Growth inhibition of human MDA-MB-231 cells at 10 uM relative to control; format: functional; settings: read-out: GI; summary of the method: as §2
K562 = test: Growth inhibition of human K562 cells at 10 uM relative to control; format: functional; settings: read-out: GI; summary of the method: as §2
SF-268 = test: Growth inhibition of human SF268 cells at 10 uM relative to control; format: functional; settings: read-out: GI; summary of the method: as §2
MDA-MB-435 = test: Growth inhibition of human MDA-MB-435 cells at 10 uM relative to control; format: functional; settings: read-out: GI; summary of the method: as §2
UO-31 = test: Growth inhibition of human UO31 cells at 10 uM relative to control; format: functional; settings: read-out: GI; summary of the method: as §1
SK-MEL-28 = test: Growth inhibition of human SK-MEL-28 cells at 10 uM relative to control; format: functional; settings: read-out: GI; summary of the method: as §2
Mus musculus [3] = species: Mus musculus; test: Protective index, ratio of TD50 for mouse to ED50 for pentylenetetrazol-induced seizure in mouse; format: functional
Summary of the method: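 Mice. Index is TD50/ED50. TD50 is the dose causing minimal neurological toxicity in 50% of mice in the Chimney test. ED50 is the dose protecting 50% of mice against pentylenetetrazole-induced seizures. Both are estimated from testing at several doses.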

KM12 = test: Growth inhibition of human KM12 cells at 10 uM relative to control; format: functional; settings: read-out: GI; summary of the method: as §2
SNB-75 = test: Growth inhibition of human SNB75 cells at 10 uM relative to control; format: functional; settings: read-out: GI; summary of the method: as §1
[4] = Growth inhibition of human Hs 578T cells at 10 uM relative to control; format: functional; settings: read-out: GI; summary of the method: as §2
Mus musculus [5] = test: Anticonvulsant activity in ip dosed mouse assessed as protection against pentylenetetrazol-induced seizure administered 30 min prior to pentylenetetrazol-challenge measured after 60 mins; format: functional
Summary of the method: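 Mice received several doses for quantification. ED50 taken as the dose protecting 50% of mice against pentylenetetrazol-induced seizures.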

NCI-H522 = test: Growth inhibition of human NCI-H522 cells at 10 uM relative to control; format: functional; settings: read-out: GI; summary of the method: as §2
MCF7 = test: Growth inhibition of human MCF7 cells at 10 uM relative to control; format: functional; settings: read-out: GI; summary of the method: as §2
RPMI-8226 = test: Growth inhibition of human RPMI8226 cells at 10 uM relative to control; format: functional; settings: read-out: GI; summary of the method: as §2
CAKI-1 = test: Growth inhibition of human CAKI-1 cells at 10 uM relative to control; format: functional; settings: read-out: GI; summary of the method: as §2
[6] = Toxicity in ip dose mouse assessed as mortality; format: organism-based; settings: in vivo
Summary of the method: (§3)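 In mice, LD50 is the dose causing 50% mortality. ED50 is the dose protecting 50% of mice against pentylenetetrazole-induced seizures. Therapeutic index = LD50/ED50.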

CCRF-CEM = test: Growth inhibition of human CCRF-CEM cells at 10 uM relative to control; format: functional; settings: read-out: GI; summary of the method: as §2
PC-3 = test: Growth inhibition of human PC3 cells at 10 uM relative to control; format: functional; settings: read-out: GI; summary of the method: as §2
U-251 = test: Growth inhibition of human U251 cells at 10 uM relative to control; format: functional; settings: read-out: GI; summary of the method: as §1
Mus musculus [7] = test: Anticonvulsant activity in mouse assessed as protection against pentylenetetrazol-induced seizure at 1 mmol/kg, ip administered 30 min prior to pentylenetetrazol-challenge measured after 60 mins relative to control; format: functional
OVCAR-8 = test: Growth inhibition of human OVCAR8 cells at 10 uM relative to control; format: functional; settings: read-out: GI; summary of the method: as §2
EKVX = test: Growth inhibition of human EKVX cells at 10 uM relative to control; format: functional; settings: read-out: GI; summary of the method: as §2
[8] = Neurotoxicity in ip dosed mouse assessed as impaired motor coordination administered 30 mins prior to test by chimney test; format: toxicity, organism-based; settings: in vivo
Summary of the method: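 Mice, Chimney test. TD50 is the dose that produces minimal neurological toxicity (impaired motor coordination) in 50% of animals, estimated from testing at several doses.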

T47D = test: Growth inhibition of human T47D cells at 10 uM relative to control; format: functional; settings: read-out: GI; summary of the method: as §1
SR = test: Growth inhibition of human SR cells at 10 uM relative to control; format: functional; settings: read-out: GI; summary of the method: as §1
NCI-H226 = test: Growth inhibition of human NCI-H226 cells at 10 uM relative to control; format: functional; settings: read-out: GI; summary of the method: as §2
HL-60(TB) = test: Growth inhibition of human HL-60(TB) cells at 10 uM relative to control; format: functional; settings: read-out: GI
Summary of the method: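 Single-dose screen at 10 μM across the 60-cell-line tumour panel. Percent growth inhibition = 100 minus percent growth activity relative to untreated control.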

[9] = Therapeutic index, ratio of LD50 for mouse to ED50 for pentylenetetrazol-induced seizure in mouse; format: organism-based; settings: in vivo, read-out: Ratio LD50/ED50; summary of the method: as §3
Mus musculus [10] = test: Anticonvulsant activity in mouse assessed as protection against maximal electroshock-induced seizure at 1 mmol/kg, ip administered 30 min prior to maximal electroshock-challenge measured after 60 mins relative to control; format: functional
OVCAR-4 = test: Growth inhibition of human OVCAR4 cells at 10 uM relative to control; format: functional; settings: read-out: GI; summary of the method: as §2
[11] = Growth inhibition of human 786-O cells at 10 uM relative to control; format: functional; settings: 786-0, read-out: GI; summary of the method: as §2
MOLT-4 = test: Growth inhibition of human MOLT4 cells at 10 uM relative to control; format: functional; settings: read-out: GI; summary of the method: as §2
HCT-15 = test: Growth inhibition of human HCT15 cells at 10 uM relative to control; format: functional; settings: read-out: GI; summary of the method: as §2
SN12C = test: Growth inhibition of human SN12C cells at 10 uM relative to control; format: functional; settings: read-out: GI; summary of the method: as §1
MDA-MB-468 = test: Growth inhibition of human MDA-MB-468 cells at 10 uM relative to control; format: functional; settings: read-out: GI; summary of the method: as §2

Question: For `Cc1ccccc1-n1c(C)nc2cc(N3C(=O)CSC3c3ccccc3)ccc2c1=O` (stereo unspecified), which Activity (Mus musculus [1]) is on record?
Answer: 50%

Question: And the inhibition of growth at 10 µM (SNB-19)?
Answer: 9.7%

Question: And the inhibition of growth at 10 µM (HCT-116)?
Answer: 16%

Question: And the Activity (Mus musculus [2])?
Answer: 0%

Question: And the inhibition of growth at 10 µM (NCI-H23)?
Answer: 4.4%

Question: What about the inhibition of growth at 10 µM (A549) of the same compound?
Answer: 8.1%

Question: And the inhibition of growth at 10 µM (MDA-MB-231)?
Answer: 17.3%

Question: What about the inhibition of growth at 10 µM (K562) of the same compound?
Answer: 37.6%

Question: And the inhibition of growth at 10 µM (SF-268)?
Answer: 14.2%

Question: And the inhibition of growth at 10 µM (MDA-MB-435)?
Answer: 9.7%

Question: What about the inhibition of growth at 10 µM (UO-31) of the same compound?
Answer: 22%

Question: What about the inhibition of growth at 10 µM (SK-MEL-28) of the same compound?
Answer: 5%

Question: What about the “Ratio TD50/ED50” value (Mus musculus [3]) of the same compound?
Answer: 1.06

Question: And the inhibition of growth at 10 µM (KM12)?
Answer: 15.5%

Question: What about the inhibition of growth at 10 µM (SNB-75) of the same compound?
Answer: 19.5%

Question: And the inhibition of growth at 10 µM [4]?
Answer: 6%

Question: What about the ED50 (Mus musculus [5]) of the same compound?
Answer: 700 µmol/kg

Question: What about the inhibition of growth at 10 µM (NCI-H522) of the same compound?
Answer: 18%

Question: And the inhibition of growth at 10 µM (MCF7)?
Answer: 21.8%

Question: What about the inhibition of growth at 10 µM (RPMI-8226) of the same compound?
Answer: 21.4%

Question: And the inhibition of growth at 10 µM (CAKI-1)?
Answer: 15.6%

Question: What about the LD50 [6] of the same compound?
Answer: 1500 µmol/kg

Question: What about the inhibition of growth at 10 µM (CCRF-CEM) of the same compound?
Answer: 31.1%

Question: And the inhibition of growth at 10 µM (PC-3)?
Answer: 26.9%

Question: What about the inhibition of growth at 10 µM (U-251) of the same compound?
Answer: 13%

Question: What about the Activity (Mus musculus [7]) of the same compound?
Answer: 100%

Question: And the inhibition of growth at 10 µM (OVCAR-8)?
Answer: 5%

Question: What about the inhibition of growth at 10 µM (EKVX) of the same compound?
Answer: 12.8%

Question: What about the TD50 at 0.5 h [8] of the same compound?
Answer: 750 µmol/kg

Question: And the inhibition of growth at 10 µM (T47D)?
Answer: 25.8%

Question: And the inhibition of growth at 10 µM (SR)?
Answer: 35.3%

Question: What about the inhibition of growth at 10 µM (NCI-H226) of the same compound?
Answer: 14.3%

Question: What about the inhibition of growth at 10 µM (HL-60(TB)) of the same compound?
Answer: 32.7%

Question: What about the selectivity ratio [9] of the same compound?
Answer: 2.13

Question: What about the Activity (Mus musculus [10]) of the same compound?
Answer: 100%

Question: And the inhibition of growth at 10 µM (OVCAR-4)?
Answer: 3%

Question: What about the inhibition of growth at 10 µM [11] of the same compound?
Answer: 3%

Question: What about the inhibition of growth at 10 µM (MOLT-4) of the same compound?
Answer: 46.3%

Question: What about the inhibition of growth at 10 µM (HCT-15) of the same compound?
Answer: 13.3%

Question: And the inhibition of growth at 10 µM (SN12C)?
Answer: 3%

Question: And the inhibition of growth at 10 µM (MDA-MB-468)?
Answer: 25.8%
